Consider three molecules from ChEMBL document CHEMBL1144028, “Novel 2,3-dihydro-1,4-benzoxazines as potent and orally bioavailable inhibitors of tumor-driven angiogenesis” (J Med Chem, 2008).

pIC50: −log10 of the molar value. In brackets after ≈: the same amount, converted by molar mass. A value given as a limit tells only on which side of the number the result lay.

Data set [1] is described as follows: Solubility in PBS at pH 7. It counts as physicochemical. Summed up: (§1)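 Equilibrium solubility measured in 0.01 N HCl, PBS (pH 7), and simulated intestinal fluid.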
The target of data set [2] is Hepatocyte growth factor receptor (Homo sapiens, UniProt P08581). As to the kind of experiment: Inhibition of c-Met.
Chain of Hepatocyte growth factor receptor (P08581 whole entry): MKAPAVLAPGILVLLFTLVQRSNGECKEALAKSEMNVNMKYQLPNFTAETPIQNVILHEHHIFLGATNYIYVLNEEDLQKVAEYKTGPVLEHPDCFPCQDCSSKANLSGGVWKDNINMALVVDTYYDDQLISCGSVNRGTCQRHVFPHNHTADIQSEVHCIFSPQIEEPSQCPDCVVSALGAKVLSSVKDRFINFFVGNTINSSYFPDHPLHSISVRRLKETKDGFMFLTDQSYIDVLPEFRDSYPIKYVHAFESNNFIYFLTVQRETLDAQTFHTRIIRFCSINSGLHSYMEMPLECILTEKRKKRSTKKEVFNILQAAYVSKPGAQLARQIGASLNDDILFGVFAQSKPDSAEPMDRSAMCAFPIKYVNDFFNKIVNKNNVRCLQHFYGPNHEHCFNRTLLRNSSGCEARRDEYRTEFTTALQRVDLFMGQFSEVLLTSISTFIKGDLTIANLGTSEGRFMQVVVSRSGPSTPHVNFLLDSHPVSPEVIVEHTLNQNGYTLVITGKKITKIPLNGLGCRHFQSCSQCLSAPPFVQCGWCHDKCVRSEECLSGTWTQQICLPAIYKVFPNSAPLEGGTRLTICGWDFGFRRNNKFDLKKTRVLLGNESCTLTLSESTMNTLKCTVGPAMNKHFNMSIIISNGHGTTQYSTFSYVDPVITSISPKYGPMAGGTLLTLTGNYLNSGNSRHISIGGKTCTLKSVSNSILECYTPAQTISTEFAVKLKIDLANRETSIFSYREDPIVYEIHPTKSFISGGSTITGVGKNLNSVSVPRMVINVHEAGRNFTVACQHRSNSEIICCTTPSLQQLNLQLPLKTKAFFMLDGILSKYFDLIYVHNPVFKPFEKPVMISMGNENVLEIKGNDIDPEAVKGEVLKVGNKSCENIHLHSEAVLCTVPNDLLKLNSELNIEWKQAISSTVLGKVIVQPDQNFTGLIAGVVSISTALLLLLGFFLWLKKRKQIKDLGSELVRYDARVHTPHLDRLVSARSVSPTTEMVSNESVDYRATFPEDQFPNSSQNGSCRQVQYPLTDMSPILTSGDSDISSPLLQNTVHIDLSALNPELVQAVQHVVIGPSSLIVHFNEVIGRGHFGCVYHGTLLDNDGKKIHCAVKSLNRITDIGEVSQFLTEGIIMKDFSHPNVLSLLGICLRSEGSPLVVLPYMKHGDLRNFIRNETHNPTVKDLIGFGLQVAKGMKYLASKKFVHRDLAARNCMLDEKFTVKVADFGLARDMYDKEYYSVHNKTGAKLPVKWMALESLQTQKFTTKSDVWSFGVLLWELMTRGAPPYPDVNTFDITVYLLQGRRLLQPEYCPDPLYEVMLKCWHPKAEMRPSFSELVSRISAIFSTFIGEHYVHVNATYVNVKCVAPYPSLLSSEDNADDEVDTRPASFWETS
Data set [3] can be described thus: Clearance in Sprague-Dawley rat at 0.5 mg/kg, iv. Format: ADME, organism-based. Also on record: dose 0.5 mg/kg, route intravenous. Particulars: in vivo. Summed up: (§2)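 Male Sprague Dawley rats; single dose, 0.5 mg/kg iv or 2 mg/kg po; mean pharmacokinetic parameters reported.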
A short description of data set [4]: Oral bioavailability in Sprague-Dawley rat at 2 mg/kg, po. To be noted: in vivo. Format: ADME, organism-based. Put shortly:
as §2

Data set [5] concerns the target Vascular endothelial growth factor receptor 2 (Homo sapiens, UniProt P35968). As to the kind of experiment: Inhibition of KDR by HTRF assay. Summed up:
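KDR read by homogeneous time-resolved fluorescence with a biotinylated gastrin substrate. IC50 is the mean of two or more separate determinations, each in duplicate.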

The nature of data set [6]: Cmax in Sprague-Dawley rat at 2 mg/kg, po. To be noted: in vivo. Format: ADME, organism-based. Also on record: dose 2 mg/kg, route oral. Summed up:
as §2

A short description of data set [7]: Solubility in simulated intestinal fluid. Format: physicochemical. Summed up: as §1
For data set [8], the system named is HUVEC. As to the kind of experiment: Inhibition of FGF-induced proliferation of HUVEC cells. Format: functional, cell-based. Particulars: Homo sapiens. Summed up:
(§3)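 Human umbilical vein endothelial cell proliferation driven by VEGF or by FGF; IC50 is the mean of two or more separate determinations, each in duplicate.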

The target in data set [9] is Tyrosine-protein kinase Lck (Homo sapiens, UniProt P06239). As to the kind of experiment: Inhibition of Lck.
Chain of Tyrosine-protein kinase Lck (P06239 whole entry): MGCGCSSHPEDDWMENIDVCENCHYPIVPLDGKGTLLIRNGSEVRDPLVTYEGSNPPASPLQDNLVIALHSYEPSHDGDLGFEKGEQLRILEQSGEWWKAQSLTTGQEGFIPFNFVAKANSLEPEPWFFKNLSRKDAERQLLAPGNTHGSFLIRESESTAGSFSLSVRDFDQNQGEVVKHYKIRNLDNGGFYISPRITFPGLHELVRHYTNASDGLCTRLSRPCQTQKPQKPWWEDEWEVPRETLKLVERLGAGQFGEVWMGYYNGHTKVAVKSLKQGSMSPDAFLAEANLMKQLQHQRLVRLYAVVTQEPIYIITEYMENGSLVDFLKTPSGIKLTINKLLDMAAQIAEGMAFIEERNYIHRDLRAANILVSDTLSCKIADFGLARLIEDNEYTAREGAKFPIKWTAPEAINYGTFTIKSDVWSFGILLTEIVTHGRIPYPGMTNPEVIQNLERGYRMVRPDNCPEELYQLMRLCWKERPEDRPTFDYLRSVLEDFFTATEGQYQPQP
Data set [10] can be described thus: Metabolic stability in rat liver microsomes. To be noted: read-out: Stability. Format: ADME, Microsome. Put shortly: (§4)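 In vitro stability on incubation with human or rat liver microsomal preparations.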
The next data set addresses Angiopoietin-1 receptor (Homo sapiens, UniProt Q02763). As to the kind of experiment: Inhibition of Tie2.
Data set [11] in a line: Solubility in 0.01 N HCl. Format: physicochemical. Put shortly:
as §1

For data set [12], the system named is HUVEC. As to the kind of experiment: Inhibition of VEGF-induced proliferation of HUVEC cells. It counts as functional, cell-based. To be noted: Homo sapiens. Summed up:
as §3

A short description of data set [13]: Volume of distribution at steady state in Sprague-Dawley rat at 0.5 mg/kg, iv. It counts as ADME, organism-based. Also on record: dose 0.5 mg/kg, route intravenous. Particulars: in vivo, read-out: Vdss. Put shortly: as §2
Data set [14] in a line: Tmax in Sprague-Dawley rat at 2 mg/kg, po. It counts as ADME, organism-based. Also on record: dose 2 mg/kg, route oral. Particulars: in vivo. Put shortly:
as §2

Data set [15] is described as follows: AUC (0 to infinity) in Sprague-Dawley rat at 2 mg/kg, po. To be noted: plasma. More on the design: time infinity, dose 2 mg/kg, route oral. It counts as ADME, organism-based. Put shortly:
as §2

A short description of data set [16]: Half life in Sprague-Dawley rat at 0.5 mg/kg, iv. It counts as ADME, organism-based. Also on record: dose 0.5 mg/kg, route intravenous. Particulars: in vivo. Summed up: as §2
Data set [17] in a line: Metabolic stability in human liver microsomes. It counts as ADME, Microsome. To be noted: read-out: Stability. Put shortly:
as §4

A short description of data set [18]: Cmax in VEGF-soaked disk implanted Sprague-Dawley rat at […]. More on the design: dose 0.16 mg/kg. Particulars: in vivo, read-out: ED50. Format: ADME, organism-based.
A short description of data set [19]: AUC in VEGF-soaked disk implanted Sprague-Dawley rat at […]. To be noted: plasma, read-out: ED50. It counts as ADME, organism-based. Also on record: dose 0.16 mg/kg.
Setting [20] is: simulated intestinal fluid, read-out: Solubility.
Setting [21] is: 0.01 N HCl, read-out: Solubility.

Chain of Angiopoietin-1 receptor (Q02763 whole entry): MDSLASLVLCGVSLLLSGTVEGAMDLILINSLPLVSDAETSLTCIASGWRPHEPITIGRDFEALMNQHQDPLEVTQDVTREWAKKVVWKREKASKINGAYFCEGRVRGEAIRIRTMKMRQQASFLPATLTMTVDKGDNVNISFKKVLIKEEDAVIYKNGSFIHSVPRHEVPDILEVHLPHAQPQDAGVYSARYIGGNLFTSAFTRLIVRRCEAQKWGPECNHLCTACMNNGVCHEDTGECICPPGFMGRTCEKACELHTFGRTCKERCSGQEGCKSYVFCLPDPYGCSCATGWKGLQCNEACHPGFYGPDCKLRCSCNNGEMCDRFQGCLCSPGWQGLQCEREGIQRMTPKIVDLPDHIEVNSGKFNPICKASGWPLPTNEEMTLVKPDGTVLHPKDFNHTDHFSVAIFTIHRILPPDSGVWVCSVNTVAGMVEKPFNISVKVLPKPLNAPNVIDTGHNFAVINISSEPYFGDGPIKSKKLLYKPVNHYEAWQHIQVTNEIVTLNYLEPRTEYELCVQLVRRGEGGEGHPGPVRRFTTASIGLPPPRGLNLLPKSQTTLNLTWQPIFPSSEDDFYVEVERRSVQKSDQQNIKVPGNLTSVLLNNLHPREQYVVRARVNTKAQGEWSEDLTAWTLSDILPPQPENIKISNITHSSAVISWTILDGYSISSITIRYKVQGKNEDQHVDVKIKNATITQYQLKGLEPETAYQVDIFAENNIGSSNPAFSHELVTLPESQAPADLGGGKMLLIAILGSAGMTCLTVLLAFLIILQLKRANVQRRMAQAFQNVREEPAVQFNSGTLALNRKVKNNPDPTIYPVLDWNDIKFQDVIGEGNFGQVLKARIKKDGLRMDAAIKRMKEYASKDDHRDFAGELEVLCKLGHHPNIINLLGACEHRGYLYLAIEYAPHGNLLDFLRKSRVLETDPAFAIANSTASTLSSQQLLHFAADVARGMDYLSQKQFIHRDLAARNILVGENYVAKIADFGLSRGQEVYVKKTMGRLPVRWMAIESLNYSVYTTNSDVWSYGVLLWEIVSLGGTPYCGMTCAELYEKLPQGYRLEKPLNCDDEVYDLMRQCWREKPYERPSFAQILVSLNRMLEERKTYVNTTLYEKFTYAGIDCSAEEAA
Chain of Vascular endothelial growth factor receptor 2 (P35968 whole entry): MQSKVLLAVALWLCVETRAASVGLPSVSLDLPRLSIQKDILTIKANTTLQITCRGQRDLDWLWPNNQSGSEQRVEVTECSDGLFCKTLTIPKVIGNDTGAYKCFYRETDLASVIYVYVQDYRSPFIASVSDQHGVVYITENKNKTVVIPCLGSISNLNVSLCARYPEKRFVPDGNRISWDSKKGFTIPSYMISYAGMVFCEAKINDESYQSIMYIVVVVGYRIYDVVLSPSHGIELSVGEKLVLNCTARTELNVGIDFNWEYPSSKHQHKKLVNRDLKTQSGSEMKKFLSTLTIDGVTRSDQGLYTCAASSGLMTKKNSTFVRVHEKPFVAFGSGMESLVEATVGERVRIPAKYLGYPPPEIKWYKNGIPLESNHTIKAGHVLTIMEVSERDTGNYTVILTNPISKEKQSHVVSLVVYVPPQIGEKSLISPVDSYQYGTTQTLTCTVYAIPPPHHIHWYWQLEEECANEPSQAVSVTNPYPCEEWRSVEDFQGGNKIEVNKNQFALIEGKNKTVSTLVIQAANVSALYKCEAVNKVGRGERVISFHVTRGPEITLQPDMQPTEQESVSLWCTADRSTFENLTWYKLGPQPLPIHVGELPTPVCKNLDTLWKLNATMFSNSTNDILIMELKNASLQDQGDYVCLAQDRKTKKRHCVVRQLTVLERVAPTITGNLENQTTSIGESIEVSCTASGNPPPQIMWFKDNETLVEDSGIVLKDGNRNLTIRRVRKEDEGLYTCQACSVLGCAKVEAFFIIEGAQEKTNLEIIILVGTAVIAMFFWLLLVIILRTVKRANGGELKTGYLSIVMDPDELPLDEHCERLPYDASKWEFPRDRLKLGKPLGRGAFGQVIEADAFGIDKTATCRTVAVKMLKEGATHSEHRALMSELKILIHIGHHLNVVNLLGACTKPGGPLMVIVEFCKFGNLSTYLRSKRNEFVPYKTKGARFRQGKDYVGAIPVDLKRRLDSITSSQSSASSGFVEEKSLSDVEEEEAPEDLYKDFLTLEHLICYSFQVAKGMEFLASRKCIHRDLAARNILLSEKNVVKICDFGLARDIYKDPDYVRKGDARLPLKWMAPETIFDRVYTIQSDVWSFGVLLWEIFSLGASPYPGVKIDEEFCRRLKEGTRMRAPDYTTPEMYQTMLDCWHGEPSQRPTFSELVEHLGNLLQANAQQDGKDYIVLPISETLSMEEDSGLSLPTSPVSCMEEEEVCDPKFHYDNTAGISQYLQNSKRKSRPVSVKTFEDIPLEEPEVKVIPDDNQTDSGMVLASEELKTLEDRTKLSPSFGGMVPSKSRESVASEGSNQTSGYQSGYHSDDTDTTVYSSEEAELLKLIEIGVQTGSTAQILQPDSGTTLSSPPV

Turning to `COc1cc2nccc(Oc3ccc4c(c3)OCCN4C(=O)Nc3ccc(C)cc3)c2cc1OC`, the solubility was less than 1 µg/mL in data set [1], 22 µg/mL (≈ 46.7 µM) in [7] (setting [20]) and more than 200 µg/mL in data set [11] (setting [21]). Besides, the negative-log IC50 (pIC50) was 6.43 in data set [2]; 9.70 in data set [5]; 6.55 with HUVEC [8]; 7.20 in data set [9]; 6.00 at Angiopoietin-1 receptor; 8.52 with HUVEC [12]. The clearance in data set [3] was 12 mL/min/kg. Also, in data set [4], the bioavailability is 47%. The same molecule returned a Cmax in data set [6] of 300 ng/mL. Besides, the microsomal CLint in data set [10] turned out to be 104 µL/min/mg; in data set [17], 31 µL/min/mg. Besides, the Vd in [13] is 2.8 L/kg. The Tmax in [14] was determined as 1 h. In addition, in [15], the AUC(0-inf) is 1300 ng·h/mL. Also, the half-life in data set [16] was 4.4 h.

In [3], `COc1cc2nccc(Oc3ccc4c(c3)OCCN4C(=O)Nc3ccc(Cl)cc3)c2cc1OC` showed a clearance of 4 mL/min/kg. Besides, the bioavailability in data set [4] was 95%. Moreover, the Cmax in data set [6] came out at 810 ng/mL; in data set [18] it was 180 nM. For the same molecule, the figures for the solubility in [7] (simulated gi fluid) and in data set [11] (buffer) were 33 µg/mL (≈ 67.1 µM) and 28 µg/mL (≈ 56.9 µM), respectively. The microsomal CLint in data set [10] is 44 µL/min/mg; in [17] it was less than 14 µL/min/mg. The AUC in data set [19] turned out to be 2.8 µM·h. In data set [13], the Vd was determined as 1.8 L/kg. Besides, the Tmax in data set [14] was 3.3 h. In addition, the AUC(0-inf) in data set [15] came to 7900 ng·h/mL. Further, the half-life in data set [16] is 6.4 h.

As for `COc1cc2nccc(Oc3ccc4c(c3)OCCN4C(=O)Nc3ccc(F)cc3)c2cc1OC`, the solubility is 3.3 µg/mL (≈ 6.94 µM) in data set [1], 41 µg/mL (≈ 86.2 µM) in data set [7] (setting [20]) and more than 200 µg/mL in [11] (setting [21]). Further, the pIC50 was 5.96 in data set [2]; 8.52 in data set [5]; 6.52 with HUVEC [8]; 7.05 in data set [9]; 5.82 on Angiopoietin-1 receptor; 8.70 in the data set with HUVEC [12]. This molecule had a clearance in data set [3] of 13.7 mL/min/kg. The molecule further yielded a bioavailability in data set [4] of 81%. The Cmax in [6] came to 410 ng/mL. In addition, the microsomal CLint in data set [10] was found to be 74 µL/min/mg; in data set [17] it was 17 µL/min/mg. For the same molecule, the Vd in [13] was 2.1 L/kg. In data set [14], the time of peak concentration (Tmax) is 2.7 h. This molecule also yielded a total exposure AUC(0-inf) in data set [15] of 2600 ng·h/mL. This molecule showed a half-life in data set [16] of 3 h.
